Bioassay records: PubChem, Broad Institute
Rows were chosen to be rich in hits. Some 2.2% of all compounds tested hit in one or more screens of this group.
Dyrk1A ADPGlo = rat Dyrk1A kinase inhibitors, primary screen, biochemical, single point, plate reader; ADP-Glo luminescence, NFATc1 peptide; inhibition, % at 12.5 µM; actives 0.43% (n = 310,000); AID 504441, 2011; in the data active = inhibition above about 50%;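 also: plate controls were vehicle with enzyme for no effect and no enzyme for full effect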
dFosB activator = activators of delta FosB homodimer, primary screen, biochemical, fluorescence polarization, TAMRA-CDK5 oligo, single point | Protein FosB (Mus musculus), P13346 | activation, % at 25 µM | actives 0.99% (n = 340,000) | purified delta FosB; percent of positive-control signal above neutral wells;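 active = mean activation above about 17%, with every replicate also reaching it, limit read from the data, passing the limit was not always enough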
CDK5 p35 inh = inhibitors of human CDK5/p35 kinase, primary screen, biochemical, single concentration | Recombinant CDK5/p35, ADP-Glo luminescence, 60 min | inhibition, % at 10 µM | actives 0.01% (n = 330,000);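 active = highest replicate inhibition of at least 50% and at least 75% of replicates reaching 50%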;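 also: plate controls were DMSO neutral control for no effect and GW8510 at 10 µM for full effect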
Target sequence (Q00535 whole entry, looked up): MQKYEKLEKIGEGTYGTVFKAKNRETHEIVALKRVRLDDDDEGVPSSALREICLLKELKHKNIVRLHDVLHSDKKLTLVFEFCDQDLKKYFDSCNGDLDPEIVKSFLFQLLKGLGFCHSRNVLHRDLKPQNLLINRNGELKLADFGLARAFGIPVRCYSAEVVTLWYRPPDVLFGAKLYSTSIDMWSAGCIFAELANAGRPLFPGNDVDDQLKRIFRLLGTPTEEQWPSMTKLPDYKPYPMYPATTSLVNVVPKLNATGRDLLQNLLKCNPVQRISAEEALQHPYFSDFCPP
Target sequence (Q15078 whole entry, looked up): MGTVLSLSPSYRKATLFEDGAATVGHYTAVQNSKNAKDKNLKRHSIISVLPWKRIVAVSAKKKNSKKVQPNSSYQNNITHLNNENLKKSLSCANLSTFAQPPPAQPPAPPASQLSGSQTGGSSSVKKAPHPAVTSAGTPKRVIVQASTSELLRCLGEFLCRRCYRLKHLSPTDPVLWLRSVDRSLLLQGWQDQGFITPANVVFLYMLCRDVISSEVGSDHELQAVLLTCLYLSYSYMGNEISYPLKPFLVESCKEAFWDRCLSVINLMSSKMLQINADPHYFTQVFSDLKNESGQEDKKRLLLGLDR
CAL PDZ FP-1 = CAL PDZ peptide-binding inhibitors, primary screen, biochemical, fluorescence polarization, Cer-tagged CAL PDZ, HTS | Golgi-associated PDZ and coiled-coil motif-containing protein (Homo sapiens), Q9HD26 | purified CAL PDZ, TMR-peptide fluorescence polarization, 1 h | inhibition, % at 20 µM | actives 0.02% (n = 330,000);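 active = highest replicate inhibition of at least 40%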;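 also: plate controls were DMSO neutral control wells for no effect and unlabeled competitor peptide control wells for full effect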
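material = purified tagged CAL PDZ domain construct (CerCALP) | buffer or medium = sodium phosphate/NaCl buffer pH 7.4 with TCEP, IgG, Thesit | reagent = TMR-labelled reporter peptide T*-PRC34 bound in PDZ groove | incubation = 1 h room-temperature incubation prior to read | measured by = fluorescence polarization (mP) | evaluation = percent inhibition from loss of millipolarization | control set = unlabelled peptide and DMSO controls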
Rtt109 HAT inh = inhibitors of C. albicans Rtt109/Vps75 HAT, primary screen, biochemical, ThioGlo CoA-SH fluorescence, plate reader. purified Rtt109/Vps75, 4 h. actives 0.16% (n = 330,000). AID 540336, 2011. Histone acetyltransferase RTT109 (Candida albicans (strain SC5314 / ATCC MYA-2876)), …. inhibition, % at 34.9 µM;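 active = inhibition of at least 50% in every replicate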
CAL PDZ FP-2 = untagged CAL PDZ binding inhibitors, primary screen, biochemical, fluorescence polarization, HTS | Golgi-associated PDZ and coiled-coil motif-containing protein (Homo sapiens), Q9HD26 | purified CAL PDZ, TMR-peptide fluorescence polarization, 1 h | inhibition, % at 24.9 µM | actives 0.92% (n = 300,000) | AID 602252, 2012;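 active = mean inhibition of at least 30% with at least half of replicates also reaching 30%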;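 also: 0% = DMSO neutral control and 100% = excess unlabeled competitor peptide PRC23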
An asterisk follows results filed as active; . = no result given.

SMILES	Dyrk1A ADPGlo	dFosB activator	CDK5 p35 inh	CAL PDZ FP-1	Rtt109 HAT inh	CAL PDZ FP-2
O=C(Nc1ccc2c(c1)OCO2)C1CC(c2cccc(Br)c2)=NO1 (stereo not given)	6.2	-11.1	0.5	.	-2.2	41.9*
CCN(CC)S(=O)(=O)c1ccc(N2CC(C(=O)NCCC3=CCCCC3)CC2=O)cc1 (stereo not given)	-3.0	-6.4	0.5	-1.6	2.2	45.2*
O=C(COC(=O)c1n[nH]c2ccccc12)Nc1ccc([N+](=O)[O-])cc1	-1.1	14.1	-0.7	-2.6	4.6	-0.5
Cc1cc(C(=O)N2CCCC(CCC(=O)N3CCN(c4ccccn4)CC3)C2)c(C)o1 (stereo not given)	-3.2	-0.6	-2.3	0.2	-1.4	45.2*
COc1ccc(OC)c(NC(=O)[C@@]2(CC(=O)O)CC(/C=C/c3ccccc3)=NO2)c1	-1.3	-10.7	-1.2	1.9	2.1	-4.6
O=C(COc1ccccc1)Nc1ccccc1C(=O)NC1CC1	2.7	7.1	-1.7	0.6	-1.3	-4.5
CCN1CCc2c(sc(NC(=O)c3ccc(S(=O)(=O)N4CCCCCC4)cc3)c2C(=O)NC)C1	-1.0	-12.7	-0.5	-2.4	-4.8	-4.7
CCCC(O)(CCN1CCOCC1)c1ccc(Cl)cc1 (stereo not given)	-6.5	2.5	0.6	18.8	-10.4	40.8*
CCOC(=O)C1CCCN(C(c2ccccn2)c2c(C)[nH]c3ccccc23)C1 (stereo not given)	3.5	-0.1	-0.9	-1.7	.	119.3*
O=C1CC(c2ccc3c(c2)OCCO3)Oc2ccc([N+](=O)[O-])cc21 (stereo not given)	1.6	-5.0	-0.7	0.4	8.6	79.2*
COc1ccc(CNC(=O)COC(=O)c2ccc3ncsc3c2)cc1OC	.	-1.1	0.8	-0.6	17.4	-6.2
CC1CCCCN1C(=O)COc1ccc(F)cc1 (stereo not given)	-0.9	-3.4	1.1	-1.1	-2.2	44.1*
OCCn1c(SC2CCCCC2)nc2ccccc21	3.8	-0.9	-1.8	0.3	-1.5	46.9*
O=C(CCCN1C(=O)/C(=C\c2cccs2)SC1=S)Nc1ccc(O)cc1	-3.2	-0.4	-0.2	0.1	1.7	.
CN(C)S(=O)(=O)N1CCC(Oc2ccc(C(=O)N3CCCCCCC3)cc2)CC1	-5.7	-5.1	0.7	-1.8	7.9	-5.9
COc1ccccc1OCCSc1nc2ccccc2n1CC(N)=O	-2.4	7.7	-0.3	.	-3.6	58.8*
Cc1cc(NC(=O)CCN2C(=O)/C(=C\c3ccccc3)SC2=S)no1	6.8	40.4*	0.8	0.8	-5.4	-4.1
Cc1nn(-c2ccccc2)c(C)c1NC(=O)COC(=O)c1ccc(Cl)c(S(N)(=O)=O)c1	1.8	-3.8	1.3	0.6	1.5	64.8*
Cc1ccc2c(c1)N(C)/C(=C/c1cccc[n+]1C)S2	-4.2	17.6*	0.8	0.6	-8.7	4.9
CCOc1ccc(C2C(C#N)=C(N)N(N(C)C)C3=C2C(=O)CC(C)(C)C3)cc1 (stereo not given)	-0.3	-1.4	1.2	0.0	13.8	7.6
S=C(Nc1ccc2snnc2c1)N1CCN(c2ccccn2)CC1	-3.7	3.0	-6.1	0.6	6.2	-5.0
COc1ccc2[nH]c3c(=O)n(CCCC(=O)NC4CCCCC4C)c(=S)[nH]c3c2c1 (stereo not given)	-1.2	51.8*	0.0	-2.3	-3.9	0.3
O=C(/C(N=Nc1cccc(C(F)(F)F)c1)=C(/O)c1cccs1)C(F)(F)F	.	-8.7	1.5	1.1	24.2	68.3*
c1nc2sc3c(c2c2nnnn12)CCC3	10.2	-7.3	1.7	-1.3	-3.6	.
Cc1ccccc1NC(=O)CSc1nnc(CNC(=O)c2ccco2)n1C	1.9	4.9	-1.3	-1.7	-0.5	-6.2
SMILES	Dyrk1A ADPGlo	dFosB activator	CDK5 p35 inh	CAL PDZ FP-1	Rtt109 HAT inh	CAL PDZ FP-2
O=C(Nc1cnccn1)Nc1ccccc1F	.	-0.9	-1.9	-1.0	4.0	51.7*
CCOc1ccc2cc(S(=O)(=O)N3CCCCC3)ccc2c1	5.7	-7.0	1.3	-0.1	-3.7	60.3*
O=C(C[N+]1(CC#Cc2ccccc2)CCOCC1)c1ccccc1	-0.2	-5.5	-1.1	-0.6	.	48.5*
Nc1nc(SCc2ccccc2)c2ncn(Cc3ccccc3)c2n1	-2.2	-5.7	-0.9	-1.3	-4.4	40.7*
COc1ccc(/C=C(\C#N)C(=O)OCC(=O)NCc2ccccc2Cl)cc1	6.4	1.6	-0.8	-2.4	1.2	2.0
COc1ccc(C(c2nnnn2C(C)(C)C)N2CCN(C(=O)c3ccco3)CC2)cc1 (stereo not given)	0.7	-11.1	0.9	-1.2	4.6	0.3
O=C(CCCN1C(=O)/C(=C/c2cccs2)SC1=S)Nc1ccccc1O	-6.2	33.6*	0.3	-1.4	1.9	-3.0
COc1cc(/C=C/C(=O)OCC(=O)NCc2ccco2)ccc1OC(F)F	1.4	-10.5	2.7	-3.3	-12.7	1.0
Cc1[nH]c(=O)c(C#N)c2c1CSC(C)(C)C2	3.9	3.6	1.1	0.3	-1.4	.
CCOc1cc(C)c(Cl)cc1S(=O)(=O)N(CC)CC	0.2	-5.9	1.6	-0.5	-10.4	73.8*
COc1ccc(OC)c(S(=O)(=O)Nc2c(C)n(C)n(-c3ccccc3)c2=O)c1	8.0	4.1	-0.2	16.7	-2.1	74.4*
COCCN(C(=O)c1cc(Cl)nc2ccccc12)c1c(N)n(Cc2ccccc2)c(=O)[nH]c1=O	.	-2.6	1.0	0.0	1.6	-0.2
Cc1ccc(-c2nc(CS(=O)CC(=O)NC(C)CCc3ccccc3)c(C)o2)cc1 (stereo not given)	.	-9.2	.	-3.3	-7.0	0.2
O=C(COc1ccccc1)Nc1ccc(NC(=O)c2ccco2)cc1	-2.9	0.9	0.6	-5.6	-13.9	.
Cc1cccc(-c2ccc3c(c2)C2CC3CCN2)c1 (stereo not given)	.	-5.5	0.5	-2.2	4.3	-5.6
Cc1cc(N/N=C/c2ccc(O)cc2)c2cccc(C)c2n1	22.8	104.8*	3.8	6.2	3.9	-3.8
CC(=O)Nc1cccc(NC(=O)CSc2nc(C3CC3)nc3ccccc23)c1	4.1	14.6	1.2	-5.7	-2.7	-6.5
CCOC(=O)N1CCN(C(=O)c2ccc3c(=O)n(-c4ccc(OC)cc4)c(=S)[nH]c3c2)CC1	2.8	1.3	0.7	-0.4	7.6	.
C/C(=N\NS(C)(=O)=O)c1ccccc1	-3.4	0.6	0.7	-0.7	11.2	94.0*
COc1ccc(-c2csc(NC(=O)c3cccc(N4C(=O)CCC4=O)c3)n2)cc1C	-6.5	-6.2	0.3	-2.8	-7.4	-1.6
